Reference: ChEMBL document CHEMBL3244277, “Study of trans-cyclopropylbis (diketopiperazine) and chelating agents related to ICRF 159. Cytotoxicity, mutagenicity, and effects on scheduled and unscheduled DNA synthesis” (J Med Chem, 1977)

Assays:
[1] = Cytotoxicity against chinese hamster V79-4 cells assessed as survival using 1 x 10^5 cells per plate at […] after 24 hrs; type: cell-based, Cricetulus griseus; settings: read-out: Survival
[2] = Cytotoxicity against chinese hamster V79-4 cells assessed as survival using 5 x 10^5 cells per plate at 10^-4 M after 24 hrs; type: cell-based, Cricetulus griseus; settings: read-out: Survival
Procedure, shortened: (§1)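 Chinese hamster V-79A cells were seeded in 100-mm dishes, allowed to attach for 2 h, then exposed for 24 h to drug diluted from PBS stocks into Eagle's MEM with 15% fetal calf serum. Cells were rinsed twice in Hank's salt solution and grown drug-free for 7 days at 37 °C in 5% CO2. Colonies were stained with hematoxylin/eosin and counted; each value is the mean of eight plates.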

[3] = Cytotoxicity against chinese hamster V79-4 cells assessed as survival using 5 x 10^5 cells per plate at […] after 24 hrs; type: cell-based, Cricetulus griseus; settings: read-out: Survival
[4] = Cytotoxicity against chinese hamster V79-4 cells assessed as survival using 1 x 10^5 cells per plate at 10^-3 M after 24 hrs; type: cell-based, Cricetulus griseus; settings: read-out: Survival; procedure, shortened: as §1
[5] = Cytotoxicity against chinese hamster V79-4 cells assessed as survival using 5 x 10^5 cells per plate at 10^-3 M after 24 hrs; type: cell-based, Cricetulus griseus; settings: read-out: Survival; procedure, shortened: as §1
[6] = Cytotoxicity against chinese hamster V79-4 cells assessed as survival using 1 x 10^5 cells per plate at 10^-4 M after 24 hrs; type: cell-based, Cricetulus griseus; settings: read-out: Survival; procedure, shortened: as §1
V79-4 [7] = assay: Mutagenicity in chinese hamster V79-4 cells assessed as mutation frequency measured per 1 x 10^5 cells per plate at 10^-4 M after 24 hrs relative to control; type: toxicity, cell-based, Cricetulus griseus; settings: v79-4, 24 h, 100 µM
V79-4 [8] = assay: Mutagenicity in chinese hamster V79-4 cells assessed as mutation frequency measured per 5 x 10^5 cells per plate at 10^-5 M after 24 hrs relative to control; type: toxicity, cell-based, Cricetulus griseus; settings: v79-4, 24 h, 10 µM
Procedure, shortened: (§2)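 V-79A cells plated at 5×10⁵ or 1×10⁵ per dish in MEM + 5% FCS and allowed 2 h to attach. Exposed 24 h at 37 °C to 10⁻³–10⁻⁵ M drug or none, washed in PBS, then grown 12 days in MEM + 10% FCS with 10⁻³ M ouabain. Resistant colonies were counted after hematoxylin/eosin staining, averaging 20 plates, and expressed per 5×10⁵ cells.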

V79-4 [9] = assay: Inhibition of scheduled DNA synthesis in chinese hamster V79-4 cells assessed as DNA synthesis at 10^-3 M measured at 10 hrs by [3H]thymidine uptake /autoradiography (reference value: 83.3 %); type: functional, Cricetulus griseus; set-up: scale not given: the % may be the effect or the level left
V79-4 [10] = assay: Induction of unscheduled DNA synthesis in chinese hamster V79-4 cells assessed as DNA synthesis at 10^-4 to 10^-5 M measured at 0 to 5 hrs by [3H]thymidine uptake /autoradiography in presence of 2 x 10^-3 M hydroxyurea; settings: Cricetulus griseus
V79-4 [11] = assay: Inhibition of scheduled DNA synthesis in chinese hamster V79-4 cells assessed as DNA synthesis at 10^-5 M measured at 10 hrs by [3H]thymidine uptake /autoradiography (reference value: 83.3 %); type: functional, Cricetulus griseus; set-up: scale not given: the % may be the effect or the level left
V79-4 [12] = assay: Mutagenicity in chinese hamster V79-4 cells assessed as mutation frequency measured per 5 x 10^5 cells per plate at 10^-4 M after 24 hrs relative to control; type: toxicity, cell-based, Cricetulus griseus; settings: v79-4, 24 h, 100 µM; procedure, shortened: as §2
V79-4 [13] = assay: Inhibition of scheduled DNA synthesis in chinese hamster V79-4 cells assessed as DNA synthesis at 10^-4 M measured at 10 hrs by [3H]thymidine uptake /autoradiography (reference value: 83.3 %); type: functional, Cricetulus griseus; set-up: scale not given: the % may be the effect or the level left
V79-4 [14] = assay: Induction of unscheduled DNA synthesis in chinese hamster V79-4 cells assessed as DNA synthesis at 10^-3 M measured at 8 hrs by [3H]thymidine uptake /autoradiography in presence of 2 x 10^-3 M hydroxyurea; settings: Cricetulus griseus, v79-4, 8 h, 1000 µM
V79-4 [15] = assay: Inhibition of scheduled DNA synthesis in chinese hamster V79-4 cells assessed as DNA synthesis at 10^-3 M measured at 10 hrs by [3H]thymidine uptake /autoradiography (reference value: 85.2 %); type: functional, Cricetulus griseus; set-up: scale not given: the % may be the effect or the level left
V79-4 [16] = assay: Induction of unscheduled DNA synthesis in chinese hamster V79-4 cells assessed as DNA synthesis at 10^-3 to 10^-5 M measured at 0 to 8 hrs by [3H]thymidine uptake /autoradiography in presence of 2 x 10^-3 M hydroxyurea; settings: Cricetulus griseus
V79-4 [17] = assay: Inhibition of scheduled DNA synthesis in chinese hamster V79-4 cells assessed as DNA synthesis at 10^-4 M measured at 10 hrs by [3H]thymidine uptake /autoradiography (reference value: 85.2 %); type: functional, Cricetulus griseus; set-up: scale not given: the % may be the effect or the level left
V79-4 [18] = assay: Inhibition of scheduled DNA synthesis in chinese hamster V79-4 cells assessed as DNA synthesis at 10^-5 M measured at 10 hrs by [3H]thymidine uptake /autoradiography (reference value: 85.2 %); type: functional, Cricetulus griseus; set-up: scale not given: the % may be the effect or the level left
V79-4 [19] = assay: Inhibition of scheduled DNA synthesis in chinese hamster V79-4 cells assessed as DNA synthesis at 10^-5 M measured at 10 hrs by [3H]thymidine uptake /autoradiography (reference value: 81.7 %); type: functional, Cricetulus griseus; set-up: scale not given: the % may be the effect or the level left
V79-4 [20] = assay: Inhibition of scheduled DNA synthesis in chinese hamster V79-4 cells assessed as DNA synthesis at 10^-3 M measured at 10 hrs by [3H]thymidine uptake /autoradiography (reference value: 81.7 %); type: functional, Cricetulus griseus; set-up: scale not given: the % may be the effect or the level left
V79-4 [21] = assay: Induction of unscheduled DNA synthesis in chinese hamster V79-4 cells assessed as DNA synthesis at 10^-3 to 10^-5 M measured at 8 hrs by [3H]thymidine uptake /autoradiography in presence of 2 x 10^-3 M hydroxyurea; settings: Cricetulus griseus, v79-4, 8 h
V79-4 [22] = assay: Inhibition of scheduled DNA synthesis in chinese hamster V79-4 cells assessed as DNA synthesis at 10^-4 M measured at 10 hrs by [3H]thymidine uptake /autoradiography (reference value: 81.7 %); type: functional, Cricetulus griseus; set-up: scale not given: the % may be the effect or the level left

Structure (SMILES)	viability at 24 h, 10 µM [1] [%]	viability at 24 h, 100 µM [2] [%]	viability at 24 h, 10 µM [3] [%]	viability at 24 h, 1000 µM [4] [%]	viability at 24 h, 1000 µM [5] [%]	viability at 24 h, 100 µM [6] [%]	Activity (V79-4 [10])	Activity (V79-4 [14])	also measured
COC(=O)CN(CC(=O)OC)[C@@H]1C[C@H]1N(CC(=O)OC)CC(=O)OC (relative stereo)	90	2	90	0.02	0.02	2			
O=C1CN([C@H]2C[C@@H]2N2CC(=O)NC(=O)C2)CC(=O)N1 (relative stereo)	70	50	70	30	30	50	Non-toxic	Toxic	Activity (V79-4 [7]): Non-toxic; Activity (V79-4 [8]): Non-toxic; Activity (V79-4 [9]): 76.3%; Activity (V79-4 [11]): 82.2%; Activity (V79-4 [12]): Non-toxic; Activity (V79-4 [13]): 78.3%
O=C(O)CN(CC(=O)O)[C@@H]1C[C@H]1N(CC(=O)O)CC(=O)O (relative stereo)	10	0.6	10		0.04				Activity (V79-4 [15]): 7.3%; Activity (V79-4 [16]): Toxic; Activity (V79-4 [17]): 75.5%; Activity (V79-4 [18]): 83.8%
CC(CN(CC(=O)O)CC(=O)O)N(CC(=O)O)CC(=O)O (centres undefined)	94	85	94		1	85	Non-toxic	Toxic	Activity (V79-4 [19]): 69.2%; Activity (V79-4 [20]): 61.1%; Activity (V79-4 [21]): Toxic; Activity (V79-4 [22]): 64.7%
